According to ChEMBL document CHEMBL3588757, “Structure-based design, synthesis and biological testing of piperazine-linked bis-epipodophyllotoxin etoposide analogs” (Bioorg Med Chem, 2015):
Calls of active or inactive are those of the source. No cut-off for these calls is given here.

Experiments:
HOP-62 = assay: Cytotoxicity against human HOP62 cells by SRB assay; assay type: functional
In short: (§1)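 Measured in the NCI-60 human tumour cell line panel using five-dose testing. Growth was recorded at each dose for each cell line, and a GI50 was derived for each line.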

T47D = assay: Cytotoxicity against human T47D cells by SRB assay; assay type: functional
In short: (§2)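 NCI-60 panel screen; 5-dose testing giving GI50 per cell line, plus a single 10 µM one-dose test. Method details not given beyond the NCI screen.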

PC-3 [1] = assay: Cytotoxicity against human PC3 cells assessed as cell growth at 5 uM by SRB assay; assay type: functional; details: read-out: Activity
OVCAR-5 = assay: Cytotoxicity against human OVCAR5 cells by SRB assay; assay type: functional; in short: as §2
SK-MEL-5 = assay: Cytotoxicity against human SK-MEL-5 cells by SRB assay; assay type: functional; in short: as §2
A549 = assay: Cytotoxicity against human A549/ATCC cells by SRB assay; assay type: functional
A498 [2] = assay: Cytotoxicity against human A498 cells by SRB assay; assay type: functional
NCI-H23 [3] = assay: Cytotoxicity against human NCI-H23 cells assessed as cell growth at 5 uM by SRB assay; assay type: functional; details: read-out: Activity
SR = assay: Cytotoxicity against human SR cells assessed as cell growth at 0.005 uM by SRB assay; assay type: functional; details: read-out: Activity
786-0 [4] = assay: Cytotoxicity against human 786-0 cells assessed as cell growth at 0.05 uM by SRB assay; assay type: functional; details: read-out: Activity
786-0 [5] = assay: Cytotoxicity against human 786-0 cells by SRB assay; assay type: functional
A498 [6] = assay: Cytotoxicity against human A498 cells assessed as cell growth at 50 uM by SRB assay; assay type: functional; details: read-out: Activity
SNB-75 = assay: Cytotoxicity against human SNB75 cells assessed as cell growth at 50 uM by SRB assay; assay type: functional; details: read-out: Activity
HCT-15 [7] = assay: Cytotoxicity against human HCT15 cells by SRB assay; assay type: functional; in short: as §1
A498 [8] = assay: Cytotoxicity against human A498 cells assessed as cell growth at 5 uM by SRB assay; assay type: functional; details: read-out: Activity
RPMI-8226 = assay: Cytotoxicity against human RPMI8226 cells by SRB assay; assay type: functional; in short: as §2
HCT-15 [9] = assay: Cytotoxicity against human HCT15 cells assessed as cell growth at 0.05 uM by SRB assay; assay type: functional; details: read-out: Activity; in short: as §1
PC-3 [10] = assay: Cytotoxicity against human PC3 cells assessed as cell growth at 0.05 uM by SRB assay; assay type: functional; details: read-out: Activity
OVCAR-4 = assay: Cytotoxicity against human OVCAR4 cells assessed as cell growth at 5 uM by SRB assay; assay type: functional; details: read-out: Activity
[11] = Cytotoxicity against human Hs578T cells assessed as cell growth at 50 uM by SRB assay; assay type: functional; details: Hs-578T, read-out: Activity; in short: as §1
SK-MEL-2 = assay: Cytotoxicity against human SK-MEL-2 cells assessed as cell growth at 0.005 uM by SRB assay; assay type: functional; details: read-out: Activity
MCF7 = assay: Cytotoxicity against human MCF7 cells assessed as cell growth at 0.5 uM by SRB assay; assay type: functional; details: read-out: Activity
LOX IMVI = assay: Cytotoxicity against human LOXIMVI cells assessed as cell growth at 0.5 uM by SRB assay; assay type: functional; details: read-out: Activity
K562 = assay: Induction of DNA double strand breaks in human K562 cells assessed as increase in gamma-H2AX level at 25 uM after 4 hrs by chemiluminescence analysis; assay type: functional, cell-based
In short: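 K562 cells (3.4 × 10^5/mL) exposed 4 h at 37 °C to 25 µM drug or DMSO. Lysed in Tris pH 6.7/SDS buffer; 50 µg protein on 14% SDS-PAGE, PVDF blot. Rabbit anti-γH2AX (1:1000, overnight), GAPDH loading control, HRP secondary. Chemiluminescence imaged by CCD.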

SF-268 = assay: Cytotoxicity against human SF268 cells assessed as cell growth at 0.5 uM by SRB assay; assay type: functional; details: read-out: Activity
CAKI-1 = assay: Cytotoxicity against human Caki1 cells assessed as cell growth at 0.05 uM by SRB assay; assay type: functional; details: read-out: Activity
NCI-H23 [12] = assay: Cytotoxicity against human NCI-H23 cells assessed as cell growth at 0.5 uM by SRB assay; assay type: functional; details: read-out: Activity
KM12 = assay: Cytotoxicity against human KM12 cells by SRB assay; assay type: functional; in short: as §2
U-251 = assay: Cytotoxicity against human U251 cells by SRB assay; assay type: functional; in short: as §2
SF-295 = assay: Cytotoxicity against human SF295 cells assessed as cell growth at 0.005 uM by SRB assay; assay type: functional; details: read-out: Activity
HCT-15 [13] = assay: Cytotoxicity against human HCT15 cells assessed as cell growth at 50 uM by SRB assay; assay type: functional; details: read-out: Activity; in short: as §1
MDA-MB-435 = assay: Cytotoxicity against human MDA-MB-435 cells assessed as cell growth at 5 uM by SRB assay; assay type: functional; details: read-out: Activity
MDA-MB-468 = assay: Cytotoxicity against human MDA-MB-468 cells by SRB assay; assay type: functional; in short: as §2
COLO 205 = assay: Cytotoxicity against human COLO205 cells assessed as cell growth at 5 uM by SRB assay; assay type: functional; details: read-out: Activity
[14] = read-out: LC50 (the source's name)
[15] = read-out: pLC50 (the source's name) (converted)

With `COc1cc([C@@H]2c3cc4c(cc3[C@@H](NC(=O)CN3CCN(CCCCCCN5CCN(CC(=O)N[C@@H]6c7cc8c(cc7[C@@H](c7cc(OC)c(O)c(OC)c7)[C@H]7C(=O)OC[C@@H]76)OCO8)CC5)CC3)[C@H]3COC(=O)[C@H]23)OCO4)cc(OC)c1O` the GI50 (HOP-62; read-out: GI50) was 3.6 µM, the CC50 (HOP-62; [14]) was > 50 µM and the TGI (HOP-62; read-out: TGI) was 22.8 µM. For the same molecule, the GI50 (HOP-62; read-out: pGI50 (converted)) was 3.63 µM, the CC50 (HOP-62; [15]) was > 50.1 µM and the TGI (HOP-62; read-out: pTGI (converted)) was 22.9 µM. For the same molecule, the GI50 (T47D; read-out: GI50) was 2010 nM, the CC50 (T47D; [14]) was > 50 µM and the TGI (T47D; read-out: TGI) was > 50 µM. The GI50 (T47D; read-out: pGI50 (converted)) was 2000 nM, the CC50 (T47D; [15]) was > 50.1 µM and the TGI (T47D; read-out: pTGI (converted)) was > 50.1 µM. For the same molecule, the growth at 5 µM (PC-3 [1]) was 54%, the GI50 (OVCAR-5; read-out: GI50) was 7.24 µM and the CC50 (OVCAR-5; [14]) was > 50 µM. For the same molecule, the TGI (OVCAR-5; read-out: TGI) was > 50 µM, the GI50 (OVCAR-5; read-out: pGI50 (converted)) was 7.24 µM and the CC50 (OVCAR-5; [15]) was > 50.1 µM. For the same molecule, the TGI (OVCAR-5; read-out: pTGI (converted)) was > 50.1 µM, the GI50 (SK-MEL-5; read-out: GI50) was 6.93 µM and the CC50 (SK-MEL-5; [14]) was > 50 µM. The TGI (SK-MEL-5; read-out: TGI) was > 50 µM, the GI50 (SK-MEL-5; read-out: pGI50 (converted)) was 6.92 µM and the CC50 (SK-MEL-5; [15]) was > 50.1 µM. For the same molecule, the TGI (SK-MEL-5; read-out: pTGI (converted)) was > 50.1 µM, the GI50 (A549; read-out: GI50) was 919 nM and the CC50 (A549; [14]) was > 50 µM. For the same molecule, the TGI (A549; read-out: TGI) was 15.2 µM, the GI50 (A549; read-out: pGI50 (converted)) was 912 nM and the CC50 (A549; [15]) was > 50.1 µM. The TGI (A549; read-out: pTGI (converted)) was 15.1 µM, the GI50 (A498 [2]; read-out: GI50) was 5.74 µM and the CC50 (A498 [2]; [14]) was > 50 µM. The TGI (A498 [2]; read-out: TGI) was 35.2 µM, the GI50 (A498 [2]; read-out: pGI50 (converted)) was 5.75 µM and the CC50 (A498 [2]; [15]) was > 50.1 µM. For the same molecule, the TGI (A498 [2]; read-out: pTGI (converted)) was 35.5 µM, the growth at 5 µM (NCI-H23 [3]) was 44% and the growth at 0.005 µM (SR) was 90%. For the same molecule, the growth at 0.05 µM (786-0 [4]) was 96%, the GI50 (786-0 [5]; read-out: GI50) was 2860 nM and the CC50 (786-0 [5]; [14]) was > 50 µM. For the same molecule, the TGI (786-0 [5]; read-out: TGI) was 31.7 µM, the GI50 (786-0 [5]; read-out: pGI50 (converted)) was 2880 nM and the CC50 (786-0 [5]; [15]) was > 50.1 µM. For the same molecule, the TGI (786-0 [5]; read-out: pTGI (converted)) was 31.6 µM, the growth at 50 µM (A498 [6]) was -10% and the growth at 50 µM (SNB-75) was -31%. For the same molecule, the GI50 (HCT-15 [7]; read-out: GI50) was > 50 µM, the CC50 (HCT-15 [7]; [14]) was > 50 µM and the TGI (HCT-15 [7]; read-out: TGI) was > 50 µM. The GI50 (HCT-15 [7]; read-out: pGI50 (converted)) was > 50.1 µM, the CC50 (HCT-15 [7]; [15]) was > 50.1 µM and the TGI (HCT-15 [7]; read-out: pTGI (converted)) was > 50.1 µM. For the same molecule, the growth at 5 µM (A498 [8]) was 54%, the GI50 (RPMI-8226; read-out: GI50) was 890 nM and the CC50 (RPMI-8226; [14]) was > 50 µM. The TGI (RPMI-8226; read-out: TGI) was 4.9 µM, the GI50 (RPMI-8226; read-out: pGI50 (converted)) was 891 nM and the CC50 (RPMI-8226; [15]) was > 50.1 µM. It also gave a TGI (RPMI-8226; read-out: pTGI (converted)) of 4.9 µM, a growth at 0.05 µM (HCT-15 [9]) of 93% and a growth at 0.05 µM (PC-3 [10]) of 90%. The growth at 5 µM (OVCAR-4) was 64%, the growth at 50 µM [11] was 9% and the growth at 0.005 µM (SK-MEL-2) was 102%. The growth at 0.5 µM (MCF7) was 31%, the growth at 0.5 µM (LOX IMVI) was 61% and the Activity (K562) was “Active”. The growth at 0.5 µM (SF-268) was 74%, the growth at 0.05 µM (CAKI-1) was 93% and the growth at 0.5 µM (NCI-H23 [12]) was 95%. For the same molecule, the GI50 (KM12; read-out: GI50) was 3.79 µM, the CC50 (KM12; [14]) was > 50 µM and the TGI (KM12; read-out: TGI) was > 50 µM. The GI50 (KM12; read-out: pGI50 (converted)) was 3.8 µM, the CC50 (KM12; [15]) was > 50.1 µM and the TGI (KM12; read-out: pTGI (converted)) was > 50.1 µM. For the same molecule, the GI50 (U-251; read-out: GI50) was 1560 nM, the CC50 (U-251; [14]) was > 50 µM and the TGI (U-251; read-out: TGI) was 25.1 µM. For the same molecule, the GI50 (U-251; read-out: pGI50 (converted)) was 1550 nM, the CC50 (U-251; [15]) was > 50.1 µM and the TGI (U-251; read-out: pTGI (converted)) was 25.1 µM. The growth at 0.005 µM (SF-295) was 90%, the growth at 50 µM (HCT-15 [13]) was 60% and the growth at 5 µM (MDA-MB-435) was 57%. For the same molecule, the GI50 (MDA-MB-468; read-out: GI50) was 1720 nM, the CC50 (MDA-MB-468; [14]) was 50 µM and the TGI (MDA-MB-468; read-out: TGI) was 12.3 µM. For the same molecule, the GI50 (MDA-MB-468; read-out: pGI50 (converted)) was 1740 nM, the CC50 (MDA-MB-468; [15]) was > 50.1 µM and the TGI (MDA-MB-468; read-out: pTGI (converted)) was 12.3 µM. It also gave a growth at 5 µM (COLO 205) of 54%.
